Screening results (PubChem)
Yeast growth inh = reduces growth of yeast BB579 in restrictive medium | S. cerevisiae BB579 growth, OD615, 48 h | inhibition, % at 10 µM | hit rate 0.51% among 140,000;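 active = inhibition above a set limit, 3 SD over the mean compound inhibition, cut at about 44% in these data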
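Detection: OD615 turbidity measurement; Material: Saccharomyces cerevisiae DeaD strain BB579, replicative lifespan model yeast; Timing: 48 h exposure, 30 °C; Doses: single 10 µM dose; Medium: CSMM-D restrictive synthetic medium containing dextrose (glucose); Controls: amphotericin B at 10 µg/mL as positive control.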
TNAP inh hi DEA = TNAP (human) inhibition, high acceptor; hit rate 0.03% among 200,000; inhibition, % at 20 µM; purified TNAP, CDP-star luminescence, 1 M DEA;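 active = over 50% inhibition of tissue-nonspecific alkaline phosphatase at 20 µM in the single-dose screen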
Target sequence (P05186 whole entry, looked up): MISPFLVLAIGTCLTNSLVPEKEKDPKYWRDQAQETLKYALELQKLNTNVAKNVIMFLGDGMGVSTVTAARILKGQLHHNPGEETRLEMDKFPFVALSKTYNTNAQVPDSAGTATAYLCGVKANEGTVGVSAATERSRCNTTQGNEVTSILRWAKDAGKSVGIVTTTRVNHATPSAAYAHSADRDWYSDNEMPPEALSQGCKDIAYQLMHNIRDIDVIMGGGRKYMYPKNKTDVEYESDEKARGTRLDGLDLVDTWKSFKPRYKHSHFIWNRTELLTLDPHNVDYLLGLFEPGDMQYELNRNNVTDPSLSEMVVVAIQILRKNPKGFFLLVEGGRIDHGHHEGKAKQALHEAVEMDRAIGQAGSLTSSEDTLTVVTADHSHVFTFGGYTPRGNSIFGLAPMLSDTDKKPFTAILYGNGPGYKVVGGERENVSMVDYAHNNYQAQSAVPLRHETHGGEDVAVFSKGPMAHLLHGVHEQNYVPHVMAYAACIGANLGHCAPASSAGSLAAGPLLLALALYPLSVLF
Yeast life ext = extends the lifespan of yeast | inhibition of the nicotinamide effect, % at 10 µM | hit rate 0.68% among 130,000 | S. cerevisiae growth with nicotinamide, OD615; deaD strain in restrictive glucose medium;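 active = inhibition above a set limit, placed 3 SD over the median of all compounds, cut at about 26% in these data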
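Measured by: optical density (absorbance) at 615 nm; System: modified budding yeast, DeaD strain; Medium: restrictive CSMM-D dextrose medium; Timing: 4 h preincubation then 48 h treatment at 30 °C.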
TNAP act hiacc = activators of human TNAP at high phosphate acceptor concentration; P05186; purified TNAP, CDP-star luminescence, 1 M DEA, 30 min; stronger effect = higher value; 0 = EDTA background, 1 = DMSO-only activity; activation factor at 20 µM; 200,000 tested, under 10 active; AID 1136;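 active = activation factor at least 2 at 20 µM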
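Measured by: Luminescent substrate turnover signal | Test system: Human TNAP | Input: TNAP 1/800 final | Dosing: 20 µM single point | Schedule: 30 min, room temperature | Controls: EDTA wells as negative control, DMSO wells as positive control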
TNAP inh noacc = blocks human TNAP activity with no phosphate acceptor present; P05186; purified TNAP, CDP-star luminescence, 30 min; inhibition, % at 20 µM; hit rate 0.26% among 200,000;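 active = tissue-nonspecific alkaline phosphatase inhibition above about 50% at 20 µM in the single-dose screen, limit read from the data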
RAM network inh = yeast RAM network inhibition. inhibition, % at 50 µM. AID 868. S. cerevisiae dse1pr::URA3 reporter, 5-FOA growth OD615, 2 d; analog-sensitive cbk1-as2 kinase mutant strain. hit rate 1.8% among 190,000;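 active = inhibition above a set limit, 3 SD over mean compound inhibition, cut at about 8.4% in these data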;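 note: inhibition rescues growth on 5-FOA so higher OD means more RAM inhibition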
Of the large screens only hits and unclear results are named; the others gave an inactive call. Most compounds without a hit are left out; they make up all but 2.8% or so of the library.

CC(C)Oc1cccc(C(=O)C2CCCN(Cc3cccn3-c3ccccn3)C2)c1 (stereo unspecified)	none (no result: Yeast growth inh, Yeast life ext)
O=C(NCc1ccco1)c1c(O)c2cccc3c2n(c1=O)CCC3	Yeast life ext 46.7
CC(C)C(NC(=O)C1CCCCC1)C(=O)NCCc1ccccc1 (stereo unspecified)	none (no result: Yeast growth inh, Yeast life ext)
CCCCc1ccc(/C=C2\C(=O)ON=C2c2ccccc2)s1	RAM network inh 8.8
COc1cc2c(=O)n(Cc3ccco3)c(=O)n(CC(=O)c3cccc(Br)c3)c2cc1OC	none
Cc1ccc(O)c(-c2cc(-c3ccccc3F)[nH]n2)c1	none
CCCCCC1CC(CC(=O)NC(=S)Nc2ccc([N+](=O)[O-])cc2)C(=O)O1 (stereo unspecified)	RAM network inh 11 (no result: Yeast life ext)
COc1ccc(CCNc2oc(-c3ccc(OC)c(OC)c3)nc2C#N)cc1	RAM network inh 11
CC(C)c1cc[n+](-c2nc([O-])sc2C=O)cc1	Yeast life ext 30.8
O=C(CCCCCn1c(=O)[nH]c2ccsc2c1=O)N1CCN(C2CCCCC2)CC1	none
COc1ccc(OC)c(-c2c3cc(O)c(=O)cc-3oc3cc(O)c(O)cc23)c1	Yeast growth inh 63
COc1ccc(NC(=S)Nc2ccc(S(N)(=O)=O)cc2)c(OC)c1	none (no result: Yeast growth inh, Yeast life ext)
NCCc1nnc(SCc2ccccc2)o1	none
COc1ccccc1-n1cnnc1SCC(=O)c1ccc[nH]1	none
COc1ccc(CNC(=O)c2cccnc2SC)cc1OC	none (no result: Yeast growth inh, Yeast life ext)
Cc1ccc(SCC(=O)NC(=O)Nc2ccc3c(c2)OCCO3)c(C)c1	none
COC(=O)c1ccc(OC)c(CSc2nnc(COc3ccc(Cl)cc3)o2)c1	RAM network inh 9.7
CNC(=O)C1CC(=O)N(CCCc2ccccc2)C(=Nc2ccccc2)S1 (stereo unspecified)	RAM network inh 9.0
COc1ccc(Nc2ccc3c(c2)=NC2(CCCCC2)[N+]=3[O-])cc1	RAM network inh 8.9
Oc1ccc2ccccc2c1N=Nc1ccccn1	Yeast growth inh 90
CCCCC(=O)Nc1ccc(NC(=S)NC(=O)CCCCl)cc1OC	none
O=C(NCCc1nnc2ccc(NCc3ccc(Cl)cc3)nn12)c1ccccc1	RAM network inh 8.5 (no result: Yeast growth inh, Yeast life ext)
CNCCCNCc1ccc(SC)cc1	none
Cn1c(N2CCOCC2)c(/C=N/OC(=O)c2ccc(F)cc2)c2ccccc21	Yeast growth inh 85.4
COCCCNC(=O)c1c(N)n(/N=C/c2ccccn2)c2nc3ccccc3nc12	none
Cc1ccc(-c2cc(-c3cccc(F)c3)n[nH]2)c(O)c1	none
C/C(=N\NC(=O)CCc1ccccc1)C1C(=O)c2ccccc2C1=O	none (no result: Yeast growth inh, Yeast life ext)
CC(=O)c1ccc(NC(=O)C(C)OC(=O)c2ccc(NS(=O)(=O)c3ccc(F)c(F)c3)cc2)cc1 (stereo unspecified)	RAM network inh 9.2
COc1ccc(C2CC(c3c(-c4ccccc4)c4cc(Cl)ccc4[nH]c3=O)=NN2C(=O)CCC(=O)O)cc1 (stereo unspecified)	RAM network inh 9.1 (no result: Yeast growth inh, Yeast life ext)
Cn1c(SCC(=O)Nc2ccccc2)nc(O)cc1=O	Yeast growth inh 62
CCCCCCCCCCn1c2c(c(=N)c3c1CCC3)CCC2	Yeast growth inh 99
CC(C)Cc1ccc(/C=C/C(=O)NC2CC2)cc1	none
O=C(c1ccco1)N1CCN(S(=O)(=O)c2ccc(S(=O)(=O)NC3CCCCC3)cc2)CC1	none
COc1cc(C(c2c(C)[nH][nH]c2=O)c2c(C)[nH][nH]c2=O)ccc1OS(=O)(=O)c1ccc(C)cc1	TNAP inh hi DEA 50.8
COc1ccc(N2CCN(C(=O)c3ccc(S(=O)(=O)N4CCOCC4)cc3)CC2)cc1	none
Cc1n(C)c2cc(Cl)ccc2[n+]1Cc1ccccc1	none (no result: Yeast growth inh, Yeast life ext)
Cc1ccc(S(=O)(=O)c2cc(C#N)c(=O)[nH]c2N)cc1	none
CC(C)/C=C/C(=O)N1CCC(N2CCC(C(=O)N3CCOCC3)CC2)CC1	none (no result: Yeast growth inh, Yeast life ext)
CCCCOc1ccc(C(=O)N2CC(C)OC(C)C2)cc1 (stereo unspecified)	none
COC(=O)/C(=N/Nc1ccccc1C)Sc1nnc(C(O)c2ccccc2)n1-c1ccccc1 (stereo unspecified)	RAM network inh 8.8
Cc1ccc(-n2c(SCC(=O)Nc3cccc(S(=O)(=O)NC4=NCCCCC4)c3)nc3ccccc3c2=O)cc1	RAM network inh 9.8
CC1=CC2=NC(=O)/C(=C\c3cccn3CCOc3ccccc3)C(=N)N2O1	none
CCOc1ccccc1/C=c1\sc2ncnn2c1=O	Yeast life ext 49
CCOC(=O)C(C(=O)OCC)C(C)(C)/C(C)=N\Nc1ccc([N+](=O)[O-])cc1[N+](=O)[O-]	RAM network inh 9.0
COc1ccc(CNC(=O)c2cccnc2Sc2ccc(C)c(C)c2)cc1	RAM network inh 9.3
Cc1cccc(Oc2nc(CN3CCOCC3)nc3sc4c(c23)CCCC4)c1	Yeast life ext 33
O=C(NCCCO)/C(=C/c1ccc(-c2cccc([N+](=O)[O-])c2)o1)NC(=O)c1ccccc1	RAM network inh 8.5 (no result: Yeast growth inh, Yeast life ext)
Cc1ccc(-c2ccc(=O)n(CC(=O)NCc3ccc(F)cc3)n2)cc1	none (no result: Yeast growth inh, Yeast life ext)
O=C(CSCc1ccc([N+](=O)[O-])cc1)Nc1ccc(S(=O)(=O)N2CCCCCC2)cc1	RAM network inh 10
O=C(NCC1CCCO1)C(c1ccc(F)cc1)N(Cc1ccc2c(c1)OCO2)C(=O)c1ccc(CN2CCOCC2)o1 (stereo unspecified)	none (no result: Yeast growth inh, Yeast life ext)
CCOc1ccccc1NC(=O)c1cc(SC)ccc1Cl	none (no result: Yeast growth inh, Yeast life ext)
O=C(O)CC1SC(=Nc2ccc(O)cc2)NC1=O (stereo unspecified)	TNAP inh noacc 54 (no result: Yeast growth inh, Yeast life ext)
CCc1ccc(C(CC(=O)c2ccc(Cl)cc2)C(=O)O)cc1 (stereo unspecified)	Yeast life ext 31
O=c1c(-c2ccc(Cl)cc2)[n+]([O-])c2ccccc2n1OCc1ccccn1	Yeast life ext 45.3
Cc1ccc(S(=O)(=O)Nc2ccc(SC(F)F)cc2)c(C)c1	Yeast growth inh 61
COc1cc2nc(CN3C(=O)c4ccccc4C3=O)oc(=O)c2cc1OC	none
FC(F)(F)c1cccc(NC(=S)NNC(=S)NCc2ccccc2)c1	none
Cc1cc2ncn(/N=C/c3cccnc3)c2cc1C	none
N#Cc1cc(C(=O)c2ccccc2O)cn(-c2nccs2)c1=O	none
CC1=CC(C)[C@H](/C=N/n2c(=O)[nH]c3c([nH]c4ccc(C)cc43)c2=O)C(C)C1 (stereo partly specified)	none (no result: Yeast growth inh, Yeast life ext)
Cc1ccc(C)c(SCC(=O)OC/C(O)=C(\C#N)c2nc3ccccc3[nH]2)c1	RAM network inh 8.5 (no result: Yeast growth inh, Yeast life ext)
O=C(NCc1ccccc1)c1c(O)c2cccc3c2n(c1=O)CCC3	none
COc1ccccc1NC(=O)C(=O)N1N=C(C(C)C)CC1(O)C(F)(F)F (stereo unspecified)	none
COc1cc(OC)cc(C(=O)N[C@H](C(=O)OCC(=O)Nc2ccc(F)c(F)c2)C(C)C)c1	RAM network inh 8.6
